Measured values taken from ChEMBL document CHEMBL4706580, “4-Amino-1,2,4-triazole-3-thione-derived Schiff bases as metallo-β-lactamase inhibitors” (Eur J Med Chem, 2020).
The source made the active and inactive calls. The calls are words filed in the database; no cut-off is given here.

Experiments:
[1] = Inhibition of beta-lactamase NDM-1 (unknown origin) expressed in Escherichia coli LZ2310 assessed as potentiation of ceftazidime antibacterial activity by measuring ceftazidime induced diameter of inhibition zone at 40 uM incubated for 18 hrs by disk diffusion method (reference value: 15 mm)
Outline: (§1)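 Efflux-deficient E. coli LZ2310 (NorE, MdfA, AcrA knocked out) carrying pLB-II with the cloned MBL gene. Mueller-Hinton, CLSI disk diffusion; antibiotic disks (30 µg cefoxitin for VIM-2, 10 µg ampicillin for VIM-4, 30 µg ceftazidime for NDM-1/IMP-1) loaded with inhibitor in DMSO (≤15 µL). Zone diameter after 18 h, 35 ± 1 °C; DMSO and 220 µg EDTA controls. Triplicate.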

[2] = Inhibition of beta-lactamase CphA (unknown origin) expressed in Escherichia coli BL21(DE3) using imipenem as substrate by measuring substrate hydrolysis at 100 uM by spectrophotometric analysis
Outline: (§2)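 Enzyme 0.2–0.8 nM in 15 mM cacodylate pH 6.5, no added zinc, pre-incubated 30 min at 21 °C with inhibitor (100 μM screen). Imipenem substrate added from 10 mM stock; hydrolysis at 300 nm, 30 °C. Residual activity vs three uninhibited samples; Ki (1–100 μM inhibitor) by Hanes linearization, competitive model. Triplicate.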

[3] = Inhibition of beta-lactamase NDM1 (unknown origin) expressed in Escherichia coli BL21(DE3) using cefotaxime/nitrocefin as substrate by measuring substrate hydrolysis at 200 uM by spectrophotometric analysis
[4] = Inhibition of beta-lactamase NDM1 (unknown origin) expressed in Escherichia coli BL21(DE3) using cefotaxime/nitrocefin as substrate by measuring substrate hydrolysis at 100 uM by spectrophotometric analysis
[5] = Inhibition of beta-lactamase VIM2 (unknown origin) expressed in Escherichia coli BL21(DE3) using imipenem as substrate by measuring substrate hydrolysis by spectrophotometric analysis
Outline: (§3)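 Purified enzyme (overproduced in E. coli BL21(DE3), pET-9a; ion-exchange and gel filtration), 1-70 nM final. Reporter substrate 150 μM imipenem, read at 300 nm, 30 °C, 50 mM HEPES pH 7.5. Single-point screen at 100 or 200 μM; Ki from v0/vi vs [I] (0.5–1,000 μM final) assuming competitive inhibition, or Dixon plot. Triplicate.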

[6] = Inhibition of beta-lactamase L1 (unknown origin) expressed in Escherichia coli BL21(DE3) using nitrocefin as substrate by measuring substrate hydrolysis preincubated for 30 mins by spectrophotometric analysis
Outline: (§4)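 Enzyme 0.2–0.8 nM in 25 mM HEPES pH 7.5 with 50 μM ZnCl2 final, pre-incubated 30 min at 21 °C with inhibitor (100 μM screen). Nitrocefin 100 μM final, read at 482 nm, 30 °C. Residual activity vs three uninhibited samples; Ki (1–100 μM inhibitor) from Hanes linearization, competitive model. Triplicate.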

[7] = Inhibition of beta-lactamase VIM4 (unknown origin) expressed in Escherichia coli BL21(DE3) using imipenem as substrate by measuring substrate hydrolysis at 100 uM by spectrophotometric analysis; outline: as §3
[8] = Inhibition of beta-lactamase VIM-2 (unknown origin) expressed in Escherichia coli LZ2310 assessed as potentiation of cefoxitin antibacterial activity by measuring cefoxitin induced diameter of inhibition zone at 40 uM incubated for 18 hrs by disk diffusion method (reference value: 14 mm); outline: as §1
[9] = Inhibition of beta-lactamase IMP-1 (unknown origin) expressed in Escherichia coli BL21(DE3) using imipenem as substrate by measuring substrate hydrolysis at 100 uM by spectrophotometric analysis; outline: as §3
[10] = Inhibition of beta-lactamase NDM1 (unknown origin) expressed in Escherichia coli BL21(DE3) using cefotaxime/nitrocefin as substrate by measuring substrate hydrolysis by spectrophotometric analysis
Outline: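 His-tagged enzyme from E. coli BL21(DE3) pET-15b, affinity-purified, 1-70 nM final. Reporter substrate 120 μM cefotaxime (260 nm) or 100 μM nitrocefin (482 nm), 30 °C, 50 mM HEPES pH 7.5. Inhibitor 0.5–1,000 μM final; competitive Ki from v0/vi vs [I] slope or Dixon plot. Triplicate.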

[11] = Inhibition of beta-lactamase VIM4 (unknown origin) expressed in Escherichia coli BL21(DE3) using imipenem as substrate by measuring substrate hydrolysis by spectrophotometric analysis; outline: as §3
[12] = Inhibition of beta-lactamase CphA (unknown origin) expressed in Escherichia coli BL21(DE3) using imipenem as substrate by measuring substrate hydrolysis by spectrophotometric analysis; outline: as §2
[13] = Inhibition of beta-lactamase IMP-1 (unknown origin) expressed in Escherichia coli BL21(DE3) using imipenem as substrate by measuring substrate hydrolysis at 200 uM by spectrophotometric analysis; outline: as §3
[14] = Inhibition of beta-lactamase VIM2 (unknown origin) expressed in Escherichia coli BL21(DE3) using imipenem as substrate by measuring substrate hydrolysis at 100 uM by spectrophotometric analysis; outline: as §3
[15] = Inhibition of beta-lactamase VIM2 (unknown origin) expressed in Escherichia coli BL21(DE3) using imipenem as substrate by measuring substrate hydrolysis at 200 uM by spectrophotometric analysis; outline: as §3
[16] = Inhibition of beta-lactamase L1 (unknown origin) expressed in Escherichia coli BL21(DE3) using nitrocefin as substrate by measuring substrate hydrolysis at 100 uM preincubated for 30 mins by spectrophotometric analysis; outline: as §4
[17] = Inhibition of beta-lactamase L1 (unknown origin) expressed in Escherichia coli BL21(DE3) using nitrocefin as substrate by measuring substrate hydrolysis at 200 uM preincubated for 30 mins by spectrophotometric analysis
[18] = Inhibition of beta-lactamase VIM4 (unknown origin) expressed in Escherichia coli BL21(DE3) using imipenem as substrate by measuring substrate hydrolysis at 200 uM by spectrophotometric analysis; outline: as §3
[19] = Inhibition of beta-lactamase IMP-1 (unknown origin) expressed in Escherichia coli BL21(DE3) using imipenem as substrate by measuring substrate hydrolysis by spectrophotometric analysis; outline: as §3
[20] = Inhibition of beta-lactamase VIM-4 (unknown origin) expressed in Escherichia coli LZ2310 assessed as potentiation of ampicillin antibacterial activity by measuring ampicillin induced diameter of inhibition zone at 40 uM incubated for 18 hrs by disk diffusion method (reference value: 6 mm); outline: as §1

Row | inhibition zone (IZ) [1] | inhibition [2] | inhibition [3] | inhibition [4] | inhibition [7] | inhibition zone (IZ) [8] | inhibition [9] | inhibition [13] | inhibition [14] | inhibition [15] | inhibition [16] | inhibition [17] | inhibition [18] | inhibition zone (IZ) [20] | SMILES | Ki [5] | Ki [6] | Ki [10] | Ki [11] | Ki [12] | Ki [19]
1 | 15 mm |  |  |  |  | 14 mm | 62% |  |  |  |  |  |  |  | O=C(O)c1ccccc1/C=N/n1c(-c2ccc(OCc3ccccc3)cc2)n[nH]c1=S | 0.9 µM | 0.4 µM | 2.8 µM | 1 µM |  | 
2 | 15 mm |  |  |  |  |  | inactive | inactive |  |  |  |  |  |  | O=C(O)c1ccccc1/C=N/n1c(CC(c2ccccc2)c2ccccc2)n[nH]c1=S | 25.4 µM | 2.4 µM | 2.7 µM | 5.6 µM | 15 µM | 
3 | 15 mm |  |  |  |  |  | inactive | inactive | inactive | inactive | 25% |  |  |  | Oc1ccc(/C=N/n2c(-c3cccc(F)c3)n[nH]c2=S)c(O)c1 |  |  | 11.7 µM | 4 µM |  | 
4 |  |  |  |  | inactive |  |  |  | inactive | inactive | inactive | inactive | inactive |  | S=c1[nH]nc(-c2ccc(OCc3ccccc3)cc2)n1/N=C/c1ccc(OCc2ccccc2)cc1 |  |  | 3.2 µM |  |  | 2.2 µM
5 |  |  | inactive | inactive | inactive |  | 60% |  | inactive | inactive | inactive | inactive | inactive |  | Fc1cccc(-c2n[nH]c(=S)n2/N=C/c2ccc(OCc3ccccc3)cc2)c1 |  |  |  |  |  | 
6 |  |  |  |  |  | 14 mm | inactive | inactive |  |  |  |  |  | 7 mm | COc1cc(O)ccc1/C=N/n1c(-c2ccccc2C)n[nH]c1=S | 10 µM | 6 µM | 120 µM | 2.4 µM | 4 µM | 
7 | 15 mm | 42% |  |  |  | 14 mm | 35% |  |  |  | 60% |  |  |  | O=C(O)c1ccccc1/C=N/n1c(COc2ccc3ccccc3c2)n[nH]c1=S | 2 µM |  | 2.4 µM | 3 µM |  | 
8 |  | 54% |  | 37% |  | 14 mm | 54% |  |  |  | 48% |  |  | 6 mm | Cc1ccccc1-c1n[nH]c(=S)n1/N=C/c1cc(O)ccc1O | 11 µM |  |  | 1.6 µM |  | 
9 |  |  | inactive | inactive | inactive |  | inactive | inactive | inactive | inactive | 31% |  | inactive |  | S=c1[nH]nc(Cc2ccccc2)n1/N=C/c1ccc(OCc2ccccc2)cc1 |  |  |  |  | 5.5 µM | 

Further lines, the compound ahead of its results:

Row | SMILES | inhibition zone (IZ) [1] | inhibition [2] | inhibition [3] | inhibition [4] | inhibition [7] | inhibition zone (IZ) [8] | inhibition [9] | inhibition [13] | inhibition [14] | inhibition [15] | inhibition [16] | inhibition [17] | inhibition [18] | inhibition zone (IZ) [20] | Ki [5] | Ki [6] | Ki [10] | Ki [11] | Ki [12] | Ki [19]
10 | O=C(O)c1ccccc1/C=N/n1c(CCc2ccccc2)n[nH]c1=S | 15 mm | 50% | inactive | inactive | 56% | 14 mm | 37% |  |  |  |  |  |  |  | 7 µM | 4 µM |  |  |  | 
11 | S=c1[nH]nc(C(c2ccccc2)c2ccccc2)n1/N=C/c1ccc(OCc2ccccc2)cc1 |  |  | 60% |  | inactive |  |  | 50% | inactive | inactive | inactive | inactive | inactive |  |  |  |  |  |  | 
12 | Oc1ccc(/C=N/n2c(-c3ccc(OCc4ccccc4)cc3)n[nH]c2=S)c(O)c1 |  |  |  | 42% | inactive |  | 62% |  | inactive | inactive | inactive | inactive | inactive |  |  |  |  |  |  | 
13 | Cc1ccccc1-c1n[nH]c(=S)n1/N=C/c1cnc[nH]1 |  | 36% | inactive | inactive | inactive |  | inactive | inactive | inactive | inactive | inactive | inactive | inactive |  |  |  |  |  |  | 
14 | S=c1[nH]nc(CCc2ccccc2)n1/N=C/c1ccc(OCc2ccccc2)cc1 |  |  |  | 30% |  |  |  |  | inactive | inactive |  |  |  | 6 mm |  | 32 µM |  | 2 µM | 1 µM | 9 µM
15 | S=c1[nH]nc(-c2cccc(Cl)c2)n1/N=C/c1ccc(OCc2ccccc2)cc1 | 15 mm |  |  |  | 35% |  | inactive | inactive | inactive | inactive | 60% |  |  |  |  |  | 6.7 µM |  |  | 
16 | Cc1ccccc1-c1n[nH]c(=S)n1/N=C/c1ccc(F)cc1 |  |  | 60% |  | inactive |  | 30% |  | inactive | inactive | 30% |  | inactive |  |  |  |  |  |  | 
17 | O=C(O)c1ccccc1/C=N/n1c(-c2cc(O)ccc2O)n[nH]c1=S |  |  |  |  |  | 14 mm | inactive | inactive |  |  |  |  |  | 6 mm | 0.6 µM | 38 µM | 79 µM | 0.2 µM | 52 µM | 
18 | S=c1[nH]nc(-c2cccc(Br)c2)n1/N=C/c1ccc(OCc2ccccc2)cc1 |  |  | inactive | inactive | inactive |  | inactive | inactive | inactive | inactive | 15% |  | inactive |  |  |  |  |  |  | 
19 | O=C(O)c1ccccc1/C=N/n1c(-c2cccc(C(F)(F)F)c2)n[nH]c1=S | 15 mm | 35% |  |  |  |  |  | 50% | inactive | inactive | 40% |  |  |  |  |  |  | 1.6 µM |  | 
